# pIC50: −log10 of the molar value. Active and inactive are the calls of the source. The calls are words filed in the database; no cut-off is given here.
# Tests used:
# [1] = Selectivity index, ratio of IC50 for human WI38 cells to IC50 for mouse NFS60 cells
# Outline: (§1)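 SI calculated as IC50 on normal Wi-38 fibroblasts divided by IC50 on the cancer cell line. Both came from 72 h MTT assays.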
# HepG2 [2] = experiment: Cytotoxicity against human HepG2 cells assessed as cell growth inhibition incubated for 72 hrs by MTT assay; assay type: functional, cell-based; details: HepG2, 72 h
# Outline: (§2)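 Cells grown in RPMI-1640 with 10% FBS and seeded at 5×10^3 per well. After 24 h, serial concentrations given for 72 h at 37°C, 5% CO2. Then 5 mg/mL MTT stock added for 3 h, formazan dissolved in DMSO, A570 read. IC50 calculated from the curves.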
# NFS-60 [3] = experiment: Cytotoxicity against mouse NFS60 cells assessed as cell growth inhibition incubated for 72 hrs by MTT assay; assay type: functional, cell-based; details: NFS-60, 72 h; outline: as §2
# MCF7 [4] = experiment: Cytotoxicity against human MCF7 cells assessed as cell growth inhibition incubated for 72 hrs by MTT assay; assay type: functional, cell-based; details: MCF7, 72 h; outline: as §2
# Staphylococcus aureus [5] = experiment: Antimicrobial activity against Staphylococcus aureus ATCC 25923 incubated for 24 hrs by agar well diffusion assay; assay type: functional
# Outline: (§3)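 Nutrient agar spread with 100 µL inoculum: bacteria at 1×10^8 CFU/mL, fungi at 1×10^6 CFU/mL. 10 mm wells loaded with 100 µL of compound in DMSO (final 1 mg/mL). Bacteria incubated 24 h at 37 °C, fungi 48 h at 28 °C. Inhibition zones measured in mm. Ciprofloxacin and fluconazole standards at 1 mg/mL, DMSO negative control.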
# Escherichia coli [6] = experiment: Antimicrobial activity against Escherichia coli ATCC 25922 incubated for 24 hrs by agar well diffusion assay; assay type: functional; outline: as §3
# Pseudomonas aeruginosa = experiment: Antimicrobial activity against Pseudomonas aeruginosa ATCC 27853 incubated for 24 hrs by agar well diffusion assay; assay type: functional; outline: as §3
# [7] = Selectivity index, ratio of IC50 for human WI38 cells to IC50 for human MCF7 cells; assay type: toxicity; details: WI38 cells versus MCF7 cells, read-out: Ratio IC50; outline: as §1
# Enterococcus faecalis = experiment: Antimicrobial activity against Enterococcus faecalis ATCC 29212 incubated for 24 hrs by agar well diffusion assay; assay type: functional; outline: as §3
# Staphylococcus aureus [8] = experiment: Antimicrobial activity against Staphylococcus aureus ATCC 25923 incubated for 24 hrs by microdilution assay; assay type: functional
# Outline: (§4)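 Two-fold serial dilutions of test solutions made in Mueller Hinton broth and inoculated. Incubated at 37°C for 24 h. MIC taken as the lowest concentration with no growth. Ciprofloxacin is the antibacterial reference, fluconazole the antifungal one, and DMSO the blank.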
# [9] = Selectivity index, ratio of IC50 for human WI38 cells to IC50 for human HepG2 cells; assay type: toxicity; details: WI38 cells versus HepG2 cells, read-out: Ratio IC50; outline: as §1
# Candida albicans [10] = experiment: Antimicrobial activity against Candida albicans ATCC 90028 incubated for 48 hrs by agar well diffusion assay; assay type: functional; outline: as §3
# WI-38 = experiment: Cytotoxicity against human WI38 cells assessed as cell growth inhibition incubated for 72 hrs by MTT assay; assay type: cell-based; details: for pIC50: Homo sapiens, WI-38, 72 h; for EC100: human, wi-38, 72 h
# Outline: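 Wi-38 fibroblasts grown in DMEM with 10% FBS and seeded at 5×10^3 per well. Attachment 24 h, then serial concentrations for 72 h at 37°C, 5% CO2. MTT stock (5 mg/mL) added for 3 h at 37°C, DMSO solubilization, absorbance at 570 nm. IC50 estimated.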
# Escherichia coli [11] = experiment: Antimicrobial activity against Escherichia coli ATCC 25922 incubated for 24 hrs by microdilution assay; assay type: functional; details: ATCC 25922, 24 h; outline: as §4
# Candida albicans [12] = experiment: Antimicrobial activity against Candida albicans ATCC 90028 incubated for 24 hrs by microdilution assay; assay type: functional; outline: as §4
# MCF7 [13] = experiment: Induction of apoptosis in human MCF7 cells assessed as early apoptotic cells at IC50 incubated for 72 hrs by annexin V/propidium iodide staining based flow cytometry (reference value: 0.47 +/- 0.01%); assay type: functional
# HepG2 [14] = experiment: Induction of apoptosis in human HepG2 cells assessed as caspase 3/7 activity using DEVD aminoluciferin as substrate at IC50 after 24 hrs by fluorescence assay relative to control; assay type: functional
# Outline: (§5)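 Caspase 3/7 activation measured with Caspase-Glo 3/7 kit using a luminogenic caspase-cleavable substrate. […] Reported as percent activation, mean ± SEM.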
# HepG2 [15] = experiment: Induction of apoptosis in human HepG2 cells assessed as necrotic cells level at IC50 incubated for 72 hrs by annexin V/propidium iodide staining based flow cytometry (reference value: 0.87%); assay type: functional
# NFS-60 [16] = experiment: Induction of apoptosis in mouse NFS60 cells assessed as total apoptotic cells at IC50 incubated for 72 hrs by annexin V/propidium iodide staining based flow cytometry (reference value: 0.495 +/- 0.01%); assay type: functional
# HepG2 [17] = experiment: Induction of apoptosis in human HepG2 cells assessed as early apoptotic cells level at IC50 incubated for 72 hrs by annexin V/propidium iodide staining based flow cytometry (reference value: 0.05%); assay type: functional
# HepG2 [18] = experiment: Induction of apoptosis in human HepG2 cells assessed as total apoptotic cells at IC50 incubated for 72 hrs by annexin V/propidium iodide staining based flow cytometry (reference value: 0.169 +/- 0.02%); assay type: functional
# MCF7 [19] = experiment: Induction of apoptosis in human MCF7 cells assessed as late apoptotic cells at IC50 incubated for 72 hrs by annexin V/propidium iodide staining based flow cytometry (reference value: 0.01 +/- 0.001%); assay type: functional
# MCF7 [20] = experiment: Induction of apoptosis in human MCF7 cells assessed as early apoptotic cells level at IC50 incubated for 72 hrs by annexin V/propidium iodide staining based flow cytometry (reference value: 0.01%); assay type: functional
# NFS-60 [21] = experiment: Induction of apoptosis in mouse NFS60 cells assessed as caspase 3/7 activity using DEVD aminoluciferin as substrate at IC50 after 24 hrs […] relative to control; assay type: functional; outline: as §5
# HepG2 [22] = experiment: Induction of apoptosis in human HepG2 cells assessed as late apoptotic cells at IC50 incubated for 72 hrs by annexin V/propidium iodide staining based flow cytometry (reference value: 0.1 +/- 0.001%); assay type: functional
# NFS-60 [23] = experiment: Induction of apoptosis in mouse NFS60 cells assessed as late apoptotic cells level at IC50 incubated for 72 hrs by annexin V/propidium iodide staining based flow cytometry (reference value: 0.01%); assay type: functional
# NFS-60 [24] = experiment: Induction of apoptosis in mouse NFS60 cells assessed as early apoptotic cells level at IC50 incubated for 72 hrs by annexin V/propidium iodide staining based flow cytometry (reference value: 0.46%); assay type: functional
# HepG2 [25] = experiment: Induction of apoptosis in human HepG2 cells assessed as early apoptotic cells at IC50 incubated for 72 hrs by annexin V/propidium iodide staining based flow cytometry (reference value: 0.78 +/- 0.09%); assay type: functional
# MCF7 [26] = experiment: Induction of apoptosis in human MCF7 cells assessed as total apoptotic cells at IC50 incubated for 72 hrs by annexin V/propidium iodide staining based flow cytometry (reference value: 0.48 +/- 0.01%); assay type: functional
# NFS-60 [27] = experiment: Induction of apoptosis in mouse NFS60 cells assessed as early apoptotic cells at IC50 incubated for 72 hrs by annexin V/propidium iodide staining based flow cytometry (reference value: 0.02 +/- 0.01%); assay type: functional
# NFS-60 [28] = experiment: Induction of apoptosis in mouse NFS60 cells assessed as necrotic cells level at IC50 incubated for 72 hrs by annexin V/propidium iodide staining based flow cytometry (reference value: 0.01%); assay type: functional
# HepG2 [29] = experiment: Induction of apoptosis in human HepG2 cells assessed as late apoptotic cells level at IC50 incubated for 72 hrs by annexin V/propidium iodide staining based flow cytometry (reference value: 0.1%); assay type: functional
# MCF7 [30] = experiment: Induction of apoptosis in human MCF7 cells assessed as caspase 3/7 activity using DEVD aminoluciferin as substrate at IC50 after 24 hrs […] relative to control; assay type: functional; outline: as §5
# NFS-60 [31] = experiment: Induction of apoptosis in mouse NFS60 cells assessed as viable cells level at IC50 incubated for 72 hrs by annexin V/propidium iodide staining based flow cytometry (reference value: 99.52%); assay type: functional
# NFS-60 [32] = experiment: Induction of apoptosis in mouse NFS60 cells assessed as late apoptotic cells at IC50 incubated for 72 hrs by annexin V/propidium iodide staining based flow cytometry (reference value: 0.015 +/- 0.01%)
# MCF7 [33] = experiment: Induction of apoptosis in human MCF7 cells assessed as viable cells level at IC50 incubated for 72 hrs by annexin V/propidium iodide staining based flow cytometry (reference value: 99.5%); assay type: functional
# MCF7 [34] = experiment: Induction of apoptosis in human MCF7 cells assessed as late apoptotic cells level at IC50 incubated for 72 hrs by annexin V/propidium iodide staining based flow cytometry (reference value: 0.01%); assay type: functional
# HepG2 [35] = experiment: Induction of apoptosis in human HepG2 cells assessed as viable cells level at IC50 incubated for 72 hrs by annexin V/propidium iodide staining based flow cytometry (reference value: 98.97%); assay type: functional
# MCF7 [36] = experiment: Induction of apoptosis in human MCF7 cells assessed as necrotic cells level at IC50 incubated for 72 hrs by annexin V/propidium iodide staining based flow cytometry (reference value: 0.48%); assay type: functional
compound,measurement,setting,value
O=COC1(C(=O)Nc2ccc([N+](=O)[O-])cc2)CCCCC1,Ratio IC50,[1],1.369
same,pIC50,HepG2 [2],7.47
same,pIC50,NFS-60 [3],7.47
same,pIC50,MCF7 [4],7.45
same,diameter of the inhibition zone (DIZ),Staphylococcus aureus [5],inactive
same,diameter of the inhibition zone (DIZ),Escherichia coli [6],15 mm
same,diameter of the inhibition zone (DIZ),Pseudomonas aeruginosa,18 mm
same,selectivity ratio,[7],1.31
same,diameter of the inhibition zone (DIZ),Enterococcus faecalis,12 mm
same,MIC,Staphylococcus aureus [8],inactive
same,selectivity ratio,[9],1.36
same,diameter of the inhibition zone (DIZ),Candida albicans [10],inactive
same,pIC50,WI-38,7.33
same,EC100,WI-38,0.0271 µM
same,MIC,Escherichia coli [11],3500 µM
same,MIC,Candida albicans [12],inactive
O=C(OC1(C(=O)Nc2ccc([N+](=O)[O-])cc2)CCCCC1)c1ccc(Cl)cc1,Ratio IC50,[1],34.466
same,pIC50,HepG2 [2],7.66
same,pIC50,NFS-60 [3],7.99
same,pIC50,MCF7 [4],7.82
same,diameter of the inhibition zone (DIZ),Staphylococcus aureus [5],inactive
same,diameter of the inhibition zone (DIZ),Escherichia coli [6],14 mm
same,diameter of the inhibition zone (DIZ),Pseudomonas aeruginosa,16 mm
same,selectivity ratio,[7],23.7
same,diameter of the inhibition zone (DIZ),Enterococcus faecalis,13 mm
same,MIC,Staphylococcus aureus [8],inactive
same,selectivity ratio,[9],16.3
same,diameter of the inhibition zone (DIZ),Candida albicans [10],inactive
same,pIC50,WI-38,6.45
same,EC100,WI-38,0.1128 µM
same,MIC,Escherichia coli [11],1270 µM
same,MIC,Candida albicans [12],inactive
COc1cccc2c1C(=O)c1c(O)c3c(c(O)c1C2=O)C[C@@](O)(C(=O)CO)C[C@@H]3O[C@H]1C[C@H](N)[C@H](O)[C@H](C)O1 [DOXORUBICIN],Activity,MCF7 [13],13.53%
same,Activity,HepG2 [14],48.09%
same,Activity,HepG2 [15],11.94%
same,Activity,NFS-60 [16],34.595%
same,Activity,HepG2 [17],10.54%
same,pIC50,HepG2 [2],8.00
same,Activity,HepG2 [18],36.08%
same,pIC50,NFS-60 [3],7.89
same,Activity,MCF7 [19],20.445%
same,Activity,MCF7 [20],5.92%
same,Activity,NFS-60 [21],45.39%
same,Activity,HepG2 [22],25.49%
same,Activity,NFS-60 [23],21.62%
same,Activity,NFS-60 [24],7.27%
same,Activity,HepG2 [25],10.59%
same,Activity,MCF7 [26],33.974%
same,Activity,NFS-60 [27],11.379%
same,Activity,NFS-60 [28],12.76%
same,Activity,HepG2 [29],23.91%
same,pIC50,WI-38,7.58
same,EC100,WI-38,0.0121 µM
same,Activity,MCF7 [30],42.94%
same,Activity,NFS-60 [31],58.34%
same,Activity,NFS-60 [32],23.215%
same,Activity,MCF7 [33],60.42%
same,Activity,MCF7 [34],18.78%
same,Activity,HepG2 [35],53.61%
same,Activity,MCF7 [36],14.88%
